Assay results published in ChEMBL document CHEMBL5370635, “Structure-Based Design and Synthesis of Potent and Selective KRAS G12D Inhibitors” (ACS Med Chem Lett, 2023).

Legend:
GTPase KRas [1] = biological target: T1, GTPase KRas (Homo sapiens, UniProt P01116, G12D); test: Inhibition of GDP-bound biotinylated-KRAS G12D mutant (1 to 169 residues) (unknown origin) assessed as suppression of SOS1-mediated nucleotide exchange by measuring reduction in KRAS G12D mutant-RAF RBD complex formation preincubated for 60 mins followed by SOS1 addition and further incubated for 60 mins and subsequent addition of KRAS G12D mutant-RAF RBD mixture measured after 30 to 60 mins by FRET assay
GTPase KRas [2] = biological target: T1, GTPase KRas; test: Inhibition of KRAS G12D mutant in human ASPC1 cells assessed as reduction in ERK phosphorylation measured after 4 hrs by HTRF assay; type: cell-based
GTPase KRas [3] = biological target: T2, GTPase KRas (Homo sapiens, UniProt P01116); test: Inhibition of wild-type GDP-bound biotinylated-KRAS (unknown origin) assessed as suppression of SOS1-mediated nucleotide exchange by measuring reduction in KRAS-RAF RBD complex formation preincubated for 60 mins followed by SOS1 addition and further incubated for 60 mins and subsequent addition of KRAS-RAF RBD mixture measured after 30 to 60 mins by FRET assay
GTPase KRas [4] = biological target: T2, GTPase KRas; test: Thermal stabilization of wild-type GDP-bound KRAS (1 to 169 residues) (unknown origin) assessed as melting temperature incubated for 1 hrs by differential scanning fluorimetry assay
[5] = system: GTPase KRas (Homo sapiens), P01116 [G12D]; test: Thermal stabilization of GDP-bound KRAS G12D mutant (1 to 169 residues) (unknown origin) assessed as melting temperature incubated for 1 hrs by differential scanning fluorimetry assay
ASPC1 [6] = test: Antiproliferative activity against human ASPC1 cells assessed as reduction in cell viability measured after 5 days by Cell-Titer Glo assay; type: functional, cell-based; conditions: ASPC1, 120 h
Method in brief: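 AsPC-1 PDAC cells (KRAS G12D) grown in three-dimensional culture; viability read by Cell-Titer Glo luminescence.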

AGS = test: Antiproliferative activity against human AGS cells assessed as reduction in cell viability measured after 5 days by Cell-Titer Glo assay; type: functional, cell-based; conditions: 120 h
[7] = Antiproliferative activity against RAS initiative G12D cells assessed as reduction in cell viability after 5 days of treatment by Cell-Titer Glo assay; type: functional, cell-based; conditions: Homo sapiens, 120 h
SK-LU-1 = test: Antiproliferative activity against human SK-LU-1 cells assessed as reduction in cell viability measured after 5 days by Cell-Titer Glo assay; type: functional, cell-based; conditions: SK-LU-1, 120 h
[8] = Antiproliferative activity against RAS initiative wild-type cells assessed as reduction in cell viability after 5 days of treatment by Cell-Titer Glo assay; type: functional, cell-based; conditions: Homo sapiens, 120 h
HPAF-II = test: Antiproliferative activity against human HPAF-II cells assessed as reduction in cell viability measured after 5 days by Cell-Titer Glo assay; type: functional, cell-based; conditions: 120 h
HPAC = test: Antiproliferative activity against human HPAC cells assessed as reduction in cell viability measured after 5 days by Cell-Titer Glo assay; type: functional, cell-based; conditions: 120 h
LS-513 = test: Antiproliferative activity against human LS-513 cells assessed as reduction in cell viability measured after 5 days by Cell-Titer Glo assay; type: functional, cell-based; conditions: LS-513, 120 h
[9] = Antiproliferative activity against human GP2d cells assessed as reduction in cell viability measured after 5 days by Cell-Titer Glo assay; type: functional, cell-based; conditions: 120 h
[10] = Antiproliferative activity against human Panc 04.03 cells assessed as reduction in cell viability measured after 5 days by Cell-Titer Glo assay; type: functional, cell-based; conditions: Panc 04.03, 120 h
[11] = Selectivity ratio of IC50 for RAS initiative wild-type cells to IC50 for RAS initiative G12D cells; type: functional
[12] = Antiproliferative activity against human SNU-1033 cells assessed as reduction in cell viability measured after 5 days by Cell-Titer Glo assay; type: functional, cell-based; conditions: SNU-1033, 120 h
ASPC1 [13] = test: Antitumor activity against human ASPC1 cells xenografted in mouse assessed as inhibition of tumor growth at 3 mg/kg bid for 28 days relative to control; type: functional; conditions: ASPC1, 672 h, time 28 day, read-out: TGI
Method in brief: (§1)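 Mice bearing AsPC-1 (KRAS G12D pancreatic ductal adenocarcinoma) xenografts were given repeated twice-daily doses of 3, 10 or 20 mg/kg alongside a vehicle control group, with n = 8 per group. Tumor growth inhibition or regression was assessed against vehicle, with body weight also tracked. Group means were reported with SEM, and P values were calculated versus vehicle.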

[14] = Toxicity in human ASPC1 cell xenografted mouse at 3 to 20 mg/kg bid administered for 28 days; type: organism-based; conditions: in vivo, 672 h, dose 3-20 mg/kg, time 28 day
Method in brief: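 Mice bearing AsPC-1 KRAS G12D PDAC xenografts dosed BID at 3, 10 or 20 mg/kg alongside a vehicle control group. Body weight change tracked over the treatment period together with tumour growth. Group means, n = 8, with SEM.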

ASPC1 [15] = test: Antitumor activity against human ASPC1 cells xenografted in mouse assessed as tumor regression at 20 mg/kg bid for 28 days relative to control; type: functional; conditions: time 28 day; method in brief: as §1
ASPC1 [16] = test: Antitumor activity against human ASPC1 cells xenografted in mouse assessed as inhibition of tumor growth at 10 mg/kg bid for 28 days relative to control; type: functional; conditions: ASPC1, 672 h, time 28 day, read-out: TGI; method in brief: as §1
Homo sapiens = organism: Homo sapiens; test: Selectivity ratio of IC50 for wild-type GDP-bound biotinylated-KRAS (unknown origin) to IC50 for GDP-bound biotinylated-KRAS G12D mutant (1 to 169 residues) (unknown origin)
ASPC1 [17] = test: Antitumor activity against human ASPC1 cells xenografted in mouse assessed as inhibition of tumor growth at 20 mg/kg bid for 28 days relative to control; type: functional; set-up: scale not given: the % may be the effect or the level left; conditions: time 28 day; method in brief: as §1

Structure (SMILES)	IC50 (GTPase KRas [1])	IC50 (GTPase KRas [2])	IC50 (GTPase KRas [3])	ΔTm (GTPase KRas [4])	ΔTm [5]	further results
Cc1cc(N)nc(-c2c(Cl)cc3c(N4C[C@H]5CC[C@@H](C4)N5)nc(OC[C@@]45CCCN4C[C@H](F)C5)nc3c2F)c1C(F)(F)F	2.1 nM	89.9 nM	153 nM	5.2 °C	11.7 °C	
Cc1cc(N)nc(-c2c(Cl)cc3c(N4C[C@H]5CC[C@@H](C4)N5)nc(OCC45CCCN4CCC5)nc3c2F)c1C(F)(F)F	2.1 nM	928 nM	214 nM	4.6 °C	10.9 °C	
CN1CCC[C@H]1COc1nc(N2C[C@H]3CC[C@@H](C2)N3)c2cc(Cl)c(-c3ccc(F)c4sc(N)c(C#N)c34)c(F)c2n1	1.3 nM	138 nM	17 nM	10.3 °C	17.1 °C	
N#Cc1c(N)sc2c(F)ccc(-c3c(Cl)cc4c(N5C[C@H]6CC[C@@H](C5)N6)nc(OC[C@@]56CCCN5C[C@H](F)C6)nc4c3F)c12	0.98 nM	4.3 nM	4.2 nM	13.4 °C	20.2 °C	IC50 (ASPC1 [6]): 15.1 nM; IC50 (AGS): 1.2 nM; IC50 [7]: 33.4 nM; IC50 (SK-LU-1): 1.4 nM; IC50 [8]: 3440 nM; IC50 (HPAF-II): 14.2 nM; IC50 (HPAC): 3.4 nM; IC50 (LS-513): 7.5 nM; IC50 [9]: 0.2 nM; IC50 [10]: 58.6 nM; Ratio IC50 [11]: >100; IC50 [12]: 1890 nM
N#Cc1c(N)sc2c(F)ccc(-c3cc4nc(OC[C@@]56CCCN5C[C@H](F)C6)nc(N5C[C@H]6CC[C@@H](C5)N6)c4cc3Cl)c12	1.5 nM	42.9 nM	11.6 nM	9.4 °C	16 °C	
Nc1nc2c(-c3c(Cl)cc4c(N5C[C@H]6CC[C@@H](C5)N6)nc(OC[C@@]56CCCN5C[C@H](F)C6)nc4c3F)ccc(F)c2s1	3.8 nM	149 nM	39.6 nM	7.2 °C	14.7 °C	
Nc1cc2cccc(F)c2c(-c2c(Cl)cc3c(N4C[C@H]5CC[C@@H](C4)N5)nc(OC[C@@]45CCCN4C[C@H](F)C5)nc3c2F)n1	6 nM	1030 nM	> 1000 nM	2.2 °C	7.4 °C	
N#Cc1c(N)sc2c(F)ccc(-c3c(C(F)(F)F)cc4c(N5C[C@H]6CC[C@@H](C5)N6)nc(OC[C@@]56CCCN5C[C@H](F)C6)nc4c3F)c12	0.86 nM	2.1 nM	3.9 nM	8.3 °C	20.8 °C	inhibition in vivo at 3 mg/kg (ASPC1 [13]): 51%; Activity [14]: Non-Toxic; IC50 (ASPC1 [6]): 3.5 nM; IC50 (AGS): 0.7 nM; Activity (ASPC1 [15]): 54%; IC50 [7]: 5.8 nM; IC50 (SK-LU-1): 0.5 nM; IC50 [8]: 978 nM; IC50 (HPAF-II): 7.2 nM; IC50 (HPAC): 1.8 nM; IC50 (LS-513): 2 nM; IC50 [9]: 0.2 nM; inhibition in vivo at 10 mg/kg (ASPC1 [16]): 77%; IC50 [10]: 10.6 nM; Ratio IC50 [11]: >100; IC50 [12]: 623 nM
Cc1cc(N)nc(-c2c(Cl)cc3c(N4C[C@H]5CC[C@@H](C4)N5)nc(OC[C@@H]4CCCN4C)nc3c2F)c1C(F)(F)F	3.5 nM	941 nM	> 1000 nM	1.9 °C	7.3 °C	Ratio IC50 (Homo sapiens): > 286
N#Cc1c(N)sc2c(F)ccc(-c3c(Cl)cc4c(N5C[C@H]6CC[C@@H](C5)N6)ncnc4c3F)c12	5.32 nM	1080 nM	> 1000 nM	3.7 °C	7.4 °C	Ratio IC50 (Homo sapiens): 188
Nc1cc2ccccc2c(-c2c(Cl)cc3c(N4C[C@H]5CC[C@@H](C4)N5)nc(OC[C@@]45CCCN4C[C@H](F)C5)nc3c2F)n1	12.8 nM	2970 nM	> 1000 nM	0.8 °C	4.3 °C	
N#Cc1c(N)sc2c(F)ccc(-c3c(Cl)cc4c(N5C[C@H]6CC[C@@H](C5)N6)nc(OCC5(CN6CC[C@@H](F)C6)CC5)nc4c3F)c12	1 nM	30 nM	9.2 nM	12 °C	17.8 °C	
C#Cc1c(F)ccc2cc(O)cc(-c3ncc4c(N5C[C@H]6CC[C@@H](C5)N6)nc(OC[C@@]56CCCN5C[C@H](F)C6)nc4c3F)c12 [MRTX-1133]						inhibition in vivo at 3 mg/kg (ASPC1 [13]): 61%; Activity [14]: Non-Toxic; IC50 (ASPC1 [6]): 11 nM; IC50 (AGS): 3.2 nM; IC50 [7]: 16.4 nM; IC50 (SK-LU-1): 2.7 nM; IC50 [8]: 6470 nM; IC50 (HPAF-II): 14.9 nM; Activity (ASPC1 [17]): 94%; IC50 (HPAC): 4.2 nM; IC50 (LS-513): 8.1 nM; IC50 [9]: 0.4 nM; inhibition in vivo at 10 mg/kg (ASPC1 [16]): 83%; IC50 [10]: 27.6 nM; Ratio IC50 [11]: >100; IC50 [12]: 4980 nM
Cc1cc(N)nc(-c2c(Cl)cc3c(N4CCNC[C@@H]4C)nc(OC[C@@H]4CCCN4C)nc3c2F)c1C(F)(F)F	76.9 nM	> 10000 nM	> 1000 nM	1.4 °C	2.6 °C	
